Published values pooled from the literature.
Lines come from different studies, so protocols differ. pIC50: −log10 of the molar value.
CYP2E1: Cytochrome P450 2E1 (CYP2E1, Homo sapiens, UniProt P05181)

SMILES	target or system	assay	test system	conditions	endpoint	result
O=c1[nH]c2sc(-c3ccc(F)cc3)cc2c(=O)n1O	HFF	cell growth or viability, MTS		10 µM, 7 days	viability	112%
O=C(CN1C(=O)Cc2c([nH]c3ccc(Br)cc23)-c2ccc(Cl)cc21)N1CCNCC1	J774	cell growth or viability, WST-1		24 h	CC50	≤ 10 µM
O=c1[nH]c2sc(-c3ccc(Cl)cc3)cc2c(=O)n1O	HFF	cell growth or viability, MTS		10 µM, 7 days	viability	101%
O=C(CN1C(=O)Cc2c([nH]c3ccc(Br)cc23)-c2ccc(Cl)cc21)N1CCOCC1	J774	cell growth or viability, WST-1		24 h	CC50	≤ 10 µM
Cn1ccc(COc2cnc(C(N)=O)cc2-c2ccc(O[11CH3])cc2F)n1			male mouse, lung	intravenous, 2.5 MBq, 5 min	tracer uptake	2.61 %ID/g
Cc1csc2c(=O)n(O)c(=O)[nH]c12	HFF	cell growth or viability, MTS		10 µM, 7 days	viability	122%
CCN(CC)C(=S)S	CYP2E1	enzyme activity, inhibitor	human, liver microsomes	50 µM	inhibition	75%
Nc1nc(O)c2ncn(COC(CO)CO)c2n1	HFF	cell growth or viability, ATP luminescence			CC50	> 150 µM
Nc1ccc(C=Cc2ccc([125I])cc2)cc1			Swiss mouse, brain	intravenous, 5 µCi, 2 min	tracer uptake	2.29 %ID/g
O=C(CCCCCCC(=O)Nc1ccc(CC[18F])cc1)NO			male nude mouse, stomach	intravenous, 2 h, tumour-bearing	tracer uptake	1 %ID/g
CC1COc2ccccc2N1C(=O)C(Cl)Cl (stereo not shown)		metabolic stability	male monkey, liver microsomes	5 µM, pH 7.4	microsomal CLint	900 µL/min/mg
Nn1nnc2ccccc21	CYP2E1	enzyme activity, inhibitor, HPLC			pIC50	4.42
O=c1[nH]c2cc(-c3ccc(F)cc3)sc2c(=O)n1O	HFF	cell growth or viability, MTS		10 µM, 7 days	viability	61%
C[C@@H](c1ccc2nccn2c1)n1nnc2ncc(-c3cnn(C)c3)nc21	CYP2E1	enzyme activity, inhibitor	human, liver microsomes	pH 7.4	pIC50	4.00
O=c1[nH]c2sc3c(c2c(=O)n1O)CCNC3	HFF	cell growth or viability, MTS		10 µM, 7 days	viability	107%
CN(C)C(=O)CN1C(=O)Cc2c([nH]c3ccc(Br)cc23)-c2ccc(Cl)cc21	J774	cell growth or viability, WST-1		24 h	CC50	≥ 100 µM
